ChEMBL document CHEMBL3769308, “Melanin-Concentrating Hormone Receptor 1 Antagonists Lacking an Aliphatic Amine: Synthesis and Structure-Activity Relationships of Novel 1-(Imidazo[1,2-a]pyridin-6-yl)pyridin-2(1H)-one Derivatives” (J Med Chem, 2016)
Blank lines part the entries; values can stand above or below the molecule they belong to.

How the values were obtained:
[1] = target: T1, Melanin-concentrating hormone receptor 1 (Homo sapiens, UniProt Q99705); assay: Displacement of [125I]-MCH (4 to19 residues) from human MCHR1 expressed in CHO cell membranes after 1 hr by liquid scintillation counting analysis
T1 sequence (Q99705 whole entry, the tested form may be a part): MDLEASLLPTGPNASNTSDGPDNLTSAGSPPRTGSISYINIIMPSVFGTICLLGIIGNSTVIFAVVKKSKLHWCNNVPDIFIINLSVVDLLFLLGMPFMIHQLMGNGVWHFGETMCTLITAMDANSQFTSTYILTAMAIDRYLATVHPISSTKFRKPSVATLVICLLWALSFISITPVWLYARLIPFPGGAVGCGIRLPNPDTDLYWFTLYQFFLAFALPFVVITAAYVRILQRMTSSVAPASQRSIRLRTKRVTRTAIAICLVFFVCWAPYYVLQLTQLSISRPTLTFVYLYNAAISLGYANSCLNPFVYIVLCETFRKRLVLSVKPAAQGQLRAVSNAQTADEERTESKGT
Method in brief: (§1)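 Membranes from MCHR1-expressing CHO cells, homogenized in NaHCO3/EDTA with protease inhibitors, 100000g pellet held at 2 mg/mL protein in 20 mM Tris-HCl pH 7.5, 5 mM EDTA, protease inhibitors.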

[2] = target: Melanin-concentrating hormone receptor 1 (Rattus norvegicus, UniProt P97639); assay: Displacement of [125I]-MCH (4 to 19 residues) from rat MCHR1 expressed in CHO cell membranes after 1 hr by liquid scintillation counting analysis; method in brief: as §1
Sequence of Melanin-concentrating hormone receptor 1 (Rattus norvegicus, UniProt P97639) (P97639 whole entry, the tested form may be a part): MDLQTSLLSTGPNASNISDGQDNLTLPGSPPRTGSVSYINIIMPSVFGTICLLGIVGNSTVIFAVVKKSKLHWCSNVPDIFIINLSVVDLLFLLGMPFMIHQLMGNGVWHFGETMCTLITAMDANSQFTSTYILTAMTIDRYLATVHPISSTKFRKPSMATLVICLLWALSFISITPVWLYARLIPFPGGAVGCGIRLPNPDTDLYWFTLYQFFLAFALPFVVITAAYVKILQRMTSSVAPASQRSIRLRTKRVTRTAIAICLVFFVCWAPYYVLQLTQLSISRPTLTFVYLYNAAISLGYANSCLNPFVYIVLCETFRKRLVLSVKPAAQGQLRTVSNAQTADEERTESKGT

[3] = Lipophilicity, log D of the compound at pH 7.4; type: physicochemical; details: buffer
Method in brief: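 Chromatographic HPLC method with UV detection, estimating octanol/buffer partition at pH 7.4.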

[4] = Plasma concentration in diet-induced obese F344/jcl rat at 10 mg/kg, po administered on day 1 measured 24 hrs post dose; type: ADME, organism-based
Method in brief: (§2)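 From the DIO F344 rat 2-day feeding study (oral, 0.5% methylcellulose): plasma and brain concentrations taken 24 h after the day-1 dose; brain/plasma ratio from these.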

Plasma [5] = assay: Free plasma concentration in diet-induced obese F344/jcl rat at 3 mg/kg, po administered on day 1 measured 24 hrs post dose; type: ADME, organism-based; details: in vivo
Method in brief: (§3)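 Plasma level 24 h after day-1 oral dose in DIO F344 rats multiplied by the free fraction measured in DIO rat plasma to give free concentration.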

Plasma [6] = assay: Free plasma concentration in diet-induced obese F344/jcl rat at 10 mg/kg administered after 24 hrs in day 1; type: ADME, organism-based; details: in vivo; method in brief: as §3
[7] = Oral bioavailability in Sprague-Dawley rat at 1 mg/kg, administered through cassette dosing by LC/MS/MS analysis; type: ADME, organism-based; details: in vivo
[8] = target: T1, Melanin-concentrating hormone receptor 1; type: functional, cell-based, CHO
[9] = Total clearance in Sprague-Dawley rat at 0.1 mg/kg, iv administered through cassette dosing by LC/MS/MS analysis; type: ADME, organism-based; details: in vivo
Method in brief: (§4)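 Nonfasted male SD rats (8 weeks old, n = 3) given 0.1 mg/kg iv by cassette dosing; plasma deproteinized with acetonitrile, centrifuged, and supernatant concentrations measured by LC/MS/MS.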

[10] = Volume of distribution at steady state in Sprague-Dawley rat at 0.1 mg/kg, iv by LC/MS/MS analysis; type: ADME, organism-based; details: in vivo, read-out: Vdss; method in brief: as §4
[11] = Cmax in Sprague-Dawley rat at 1 mg/kg, po administered through cassette dosing by LC/MS/MS analysis; type: ADME, organism-based; design: dose 1 mg/kg, route oral; details: in vivo
[12] = Tmax in Sprague-Dawley rat at 1 mg/kg, po administered through cassette dosing by LC/MS/MS analysis; type: ADME, organism-based; details: in vivo
[13] = AUC (0 to 8 hrs) in Sprague-Dawley rat at 1 mg/kg, po administered through cassette dosing by LC/MS/MS analysis; type: ADME, organism-based; design: time < 8 hr, dose 1 mg/kg, route oral; details: in vivo
[14] = Unbound fraction in po dosed diet-induced obese F344/jcl rat plasma; type: ADME, organism-based
[15] = Plasma concentration in diet-induced obese F344/jcl rat at 3 mg/kg, po administered on day 1 measured 24 hrs post dose; type: ADME, organism-based; method in brief: as §2
[16] = Drug uptake in diet-induced obese F344/jcl rat brain at 3 mg/kg, po administered on day 1 measured 24 hrs post dose; type: ADME, organism-based; details: read-out: Drug uptake; method in brief: as §2
[17] = Drug uptake in diet-induced obese F344/jcl rat brain at 10 mg/kg, po administered on day 1 measured 24 hrs post dose; type: ADME, organism-based; method in brief: as §2
[18] = Ratio of drug level in brain to plasma in diet-induced obese F344/jcl rat at 3 mg/kg, po administered on day 1 measured 24 hrs post dose; type: ADME, organism-based; details: read-out: BPR; method in brief: as §2
[19] = Ratio of drug level in brain to plasma in diet-induced obese F344/jcl rat at 10 mg/kg, po administered on day 1 measured 24 hrs post dose; type: ADME, organism-based; details: read-out: BPR; method in brief: as §2
Rattus norvegicus [20] = assay: Antiobesity activity in diet-induced obese F344/jcl rat assessed as reduction in body weight at 3 mg/kg, po qd administered through repeated dosing for 2 weeks measured during 2 weeks of dosing relative to vehicle-treated control; type: functional; design: scale not given: the % may be the effect or the level left
Method in brief: (§5)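 Male DIO F344/Jcl rats (45 weeks old, high-fat diet), habituated and grouped as for feeding study; once-daily oral dosing in 0.5% methylcellulose at 2 mL/kg for 2 weeks, 1–3 h before dark onset after weighing, n = 6. Body weight change as percent of initial weight, compared with vehicle.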

Rattus norvegicus [21] = assay: Antiobesity activity in diet-induced obese F344/jcl rat assessed as reduction in body weight at 10 mg/kg, po qd administered through repeated dosing for 2 weeks measured during 2 weeks of dosing relative to vehicle-treated control; type: functional; design: scale not given: the % may be the effect or the level left; method in brief: as §5
Mus musculus [22] = assay: Anorectic activity in po dosed high fat diet fed wild type mouse assessed as reduction of food intake administered for 3 days measured during 3 days of dosing; type: functional, organism-based
Method in brief: (§6)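 Male MCHR1-deficient and wild-type littermate mice (45 weeks old) on high-fat diet D12451 from 5 weeks, singly housed, acclimated with 0.5 mL tap water dosing, grouped by day −3 to −1 intake and day −1 weight. Oral vehicle (0.5% methylcellulose) or suspension at 10 mL/kg for 3 days, n = 5–6; cumulative 3-day intake; Williams test.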

HepG2 = assay: Induction of phospholipidosis in human HepG2 cells at 0.6 to 20 uM after 24 hrs by NBD-PE-based fluorometric analysis; type: cell-based; details: hepg2, 24 h
Method in brief: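 HepG2 cells in DMEM with 5% FBS, precultured 24 h, then exposed 24 h at 37 °C to 60 μM NBD-PE medium plus compound medium (0.6 or 20 μM, added 1:1); amiodarone 10 μM final as reference. NBD-PE uptake fluorescence (ex 485/em 538), blank subtracted, expressed relative to amiodarone; maximum value taken.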

Mus musculus [23] = assay: Effect on food intake in MCHR-deficient high fat diet fed mouse at 10 to 30 mg/kg, po administered for 3 days measured during 3 days of dosing; type: ADME, organism-based; details: in vivo, 72 h; method in brief: as §6
Rattus norvegicus [24] = species on record: Rattus norvegicus; assay: animal or person; details: F344/jcl, po, 48 h, read-out: INH
Rattus norvegicus [25] = species on record: Rattus norvegicus; assay: animal or person; details: F344/jcl, po, 336 h, read-out: INH
Rattus norvegicus [26] = species on record: Rattus norvegicus; assay: animal or person; details: F344/jcl, po, 48 h, read-out: INH; remark: listed apart in the source
Rattus norvegicus [27] = species on record: Rattus norvegicus; assay: animal or person; details: F344/jcl, po, 336 h, read-out: INH; remark: listed apart in the source

- IC50 [1]: 120 nM
- IC50 [2]: 120 nM
SMILES: CCc1nc2ccc(-n3ccc(OCc4ccccc4)cc3=O)cn2c1C

- IC50 [1]: 12 nM
- IC50 [2]: 9.3 nM
SMILES: Cc1c(C2CC2)nc2ccc(-n3ccc(OCc4ccc(Br)cc4)cc3=O)cn12

- IC50 [1]: 150 nM
- IC50 [2]: 140 nM
- logD [3]: 2.9
SMILES: Cc1c(C2CC2)nc2ccc(-n3cnc(OCc4ccc(Cl)cc4)cc3=O)cn12

- concentration at 24 h [4]: 1350 ng/mL
- Cp(f) (Plasma [5]): 17.2 nM
- Cp(f) (Plasma [6]): 66.5 nM
- bioavailability [7]: 58%
- IC50 [1]: 26 nM
- IC50 [2]: 20 nM
- logD [3]: 3.2
- IC50 [8]: 23 nM
- clearance [9]: 5.2 mL/min/kg
- Vd [10]: 1.05 L/kg
- Cmax [11]: 313 ng/mL
- Tmax [12]: 2 h
- AUC(0-t) at 8 h [13]: 1880 ng·h/mL
- fraction unbound [14]: 0.02
- concentration at 24 h [15]: 351 ng/mL
- concentration at 24 h [16]: 218 ng/g
- concentration at 24 h [17]: 841 ng/g
- Kp at 24 h [18]: 0.61
- Kp at 24 h [19]: 0.62
SMILES: Cc1c(C2CC2)nc2ccc(-n3ccc(OCc4ccc(Cl)cc4)cc3=O)cn12
- Activity (Rattus norvegicus [20]): 3.7%
- Activity (Rattus norvegicus [21]): 8.6%
- Activity (Mus musculus [22]): Dose-dependent effect
- Activity (HepG2): Non-toxic
- Activity (Mus musculus [23]): Non-toxic
- inhibition in vivo at 3 mg/kg (Rattus norvegicus [24]): 15%
- inhibition in vivo at 10 mg/kg (Rattus norvegicus [25]): 36.2%
- inhibition in vivo at 10 mg/kg (Rattus norvegicus [26]): 29.6%
- inhibition in vivo at 3 mg/kg (Rattus norvegicus [27]): 15.4%

- IC50 [1]: > 1000 nM
- IC50 [2]: > 1000 nM
SMILES: Cc1oc2ccc(NC(=O)COc3ccc(OC(F)(F)F)cc3)cc2c1C

- IC50 [1]: 17 nM
- IC50 [2]: 15 nM
SMILES: Cc1c(C2CC2)nc2ccc(-n3ccc(OCc4csc(C(F)(F)F)c4)cc3=O)cn12

- IC50 [1]: 990 nM
- IC50 [2]: 650 nM
SMILES: Cc1c(C2CC2)nc2ccc(-n3cccc(OCc4ccc(Cl)cc4)c3=O)cn12

- IC50 [1]: > 1000 nM
- IC50 [2]: > 1000 nM
SMILES: CC(=O)c1nc2ccc(-n3ccc(OCc4ccc(F)cc4)cc3=O)cn2c1C

- IC50 [1]: 240 nM
- IC50 [2]: 150 nM
SMILES: Cc1c(C2CC2)nc2ccc(-n3ccc(OCc4ccccn4)cc3=O)cn12

- IC50 [1]: 7.7 nM
- IC50 [2]: 7.5 nM
- IC50 [8]: 19 nM
SMILES: Cc1c(C2CC2)nc2ccc(-n3ccc(OCc4csc(Cl)c4)cc3=O)cn12

- IC50 [1]: 3.8 nM
- IC50 [2]: 7.8 nM
SMILES: Cc1nc2ccc(NC(=O)COc3ccc(OC(F)(F)F)cc3)cn2c1C

- IC50 [1]: > 1000 nM
- IC50 [2]: > 1000 nM
SMILES: Cc1c(C2CC2)nc2ccc(-n3ccc(OCc4ccncc4)cc3=O)cn12

- IC50 [1]: 24 nM
- IC50 [2]: 19 nM
SMILES: Cc1c(C2CC2)nc2ccc(-n3ccc(OCc4ccc(Cl)cn4)cc3=O)cn12

- IC50 [1]: 94 nM
- IC50 [2]: 62 nM
SMILES: Cc1c(C2CC2)nc2ccc(-n3ccc4c(c3=O)CCC(c3ccc(Cl)cc3)O4)cn12 (stereo unspecified)

- IC50 [1]: 3 nM
- IC50 [2]: 6.3 nM
SMILES: Cc1c(C2CC2)nc2ccc(NC(=O)COc3ccc(OC(F)(F)F)cc3)cn12

- IC50 [1]: 78 nM
- IC50 [2]: 80 nM
SMILES: Cc1nc2ccc(-n3ccc(OCc4ccccc4)cc3=O)cn2c1C

- IC50 [1]: > 1000 nM
- IC50 [2]: > 1000 nM
SMILES: COCc1nc2ccc(-n3ccc(OCc4ccc(F)cc4)cc3=O)cn2c1C

- IC50 [1]: 210 nM
- IC50 [2]: 150 nM
SMILES: Cc1cn(-c2ccc3nc(C4CC4)c(C)n3c2)c(=O)cc1OCc1ccc(Cl)cc1

- IC50 [1]: 180 nM
- IC50 [2]: 170 nM
SMILES: Cc1c(CC#N)nc2ccc(-n3ccc(OCc4ccc(F)cc4)cc3=O)cn12
